The values that follow come from publication PMC11665415 (Neurobiology of Pain, 2024).

“Also recorded” adds a separate entry of the source. Where two headings read alike, the source gives them in different places.

Data set [1] concerns SNI-induced cold allodynia. The data set can be described thus: Spared nerve injury. Format: in vivo, mouse. The conditions noted are these: for SNI-induced cold allodynia, AUC between 0 and 6 h: day 28 post-SNI.
Data set [2] concerns capsaicin-induced mechanical allodynia. In words: Capsaicin pain model, mechanical allodynia. To be noted: 30 mg/kg IP. Format: in vivo, mouse. The procedure, abridged: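 Mice got intraplantar capsaicin (12 µg in 10 µL; vehicle 80 % saline, 10 % ethanol, 10 % Tween80) in the left footpad under isoflurane. One h later: single IP dose of test compound at 30 mg/kg or vehicle (30 % DMSO). 50 % paw withdrawal threshold by von Frey up-down method, baseline then 0–4 h post-dose. AUC over 0–4 h. n = 8 per sex. Two-way ANOVA with Tukey; one-way ANOVA with Dunnett for AUC.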

The subject of data set [3] is naïve mice. In words: Mechanical and cold sensitivity in naïve mice. Format: in vivo, mouse. The conditions noted are these: male and female naïve mice, 30 mg/kg IP. The procedure, abridged:
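Naïve male and female mice got test compound at 30 mg/kg IP in 30 % DMSO, with a 1 h wait before testing. Mechanical sensitivity measured with von Frey filaments by the up-down method. Cold sensitivity measured by applying an acetone drop to the hind paw.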

A short description of data set [4]: Snapshot pharmacokinetics in Balb/C mice. Format: in vivo, mouse. To be noted: 10 or 30 mg/kg IP or PO, up to five hours after dosing.
Data set [5] relates to voltage-gated calcium channels. Format: cell-based, rat.
For data set [6], the system named is potassium channels. The data set can be described thus: Whole-cell patch-clamp recordings of total potassium currents. Format: cell-based, rat. The procedure, abridged:
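Rat DRG neurons cultured in medium with 10 % FBS and 15 ng/ml NGF, on poly-D-lysine/laminin-coated coverslips at 37 °C, 5 % CO₂, and used within 24 h. Whole-cell patch clamp with test compound (10 µM) or 0.1 % DMSO in the external solution. Current density–voltage and peak current density (pA/pF) given as mean ± SEM.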
On the technique in general: In patch-clamp work, channel activity is measured electrically.

Data set [7] concerns PIKfyve. To be noted: 403 wild-type human kinases; ref Drewry et al., 2022; cited from earlier work.
Data set [8] relates to SNI-induced mechanical allodynia. The data set can be described thus: Spared nerve injury. Format: in vivo, mouse. The procedure, abridged:
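On day 28 after spared nerve injury, 50 % paw withdrawal threshold measured by von Frey up-down method, at baseline and from 0 to 6 h after a single IP injection. Doses: 3, 10 and 30 mg/kg in males; 30 mg/kg in females; vehicle 30 % DMSO. AUC over 0–6 h. n = 8. Two-way ANOVA with Tukey; one-way ANOVA with Dunnett.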

Data set [9] deals with voltage-gated sodium channels. Format: cell-based, rat. To be noted: for Effect on density of sodium currents: acute application.
Data set [10] concerns viral entry. The conditions noted are these: 1 µM, multiple cell types; ref Drewry et al., 2022; cited from earlier work.
Data set [11] can be described thus: Snapshot/standard pharmacokinetics in CD-1 mice. Format: in vivo, mouse. To be noted: for half-life: male, CD-1, mouse, plasma.
Data set [12] has as its system naïve mice. In words: Rotarod test of motor coordination in naïve mice. The conditions noted are these: male and female naïve mice, 30 mg/kg IP. Format: in vivo, mouse. The gist of the method:
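Naïve male and female mice received test compound at 30 mg/kg IP, dissolved in 30 % DMSO. Motor coordination measured on the rotarod. A mouse that fell was placed back on the cylinder and the session continued.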
A general note: In the rotarod test animals must keep their balance on a rotating rod.

The subject of data set [13] is SH-SY5Y cells. To be noted: SH-SY5Y cells treated at 5 µM; ref Drewry et al., 2022; cited from earlier work.

Regarding `CN(C)CC#Cc1ccc2[nH]c3c(c2c1)-c1nc(N)ncc1CCC3` [SGC-PIKFYVE-1], the SNI-induced cold allodynia result in data set [1] (female mice, 30 mg/kg IP) was “reduced”; in data set [1] (male mice, 3, 10 and 30 mg/kg IP) it was “reduced SNI-induced cold allodynia for six hours in a dose-dependent manner”. Also, the “SNI-induced cold allodynia, AUC between 0 and 6 h” value is “reversed SNI-induced cold allodynia” in [1] (female mice, 30 mg/kg IP) and “reversed SNI-induced cold allodynia” in data set [1] (male mice, 30 mg/kg IP). The Capsaicin-induced nociceptive behaviors result in data set [2] (female mice) was “able to reduce the nociceptive behaviors”. For the same compound, the “Duration of reduction of capsaicin-induced allodynia” value in data set [2] (male mice, 1 h after intraplantar capsaicin) is 2 h. Moreover, the “Mechanical and cold sensitivity” value in data set [3] was “did not induce changes”. The “Plasma concentration relative to cellular affinity for PIKfyve” value in data set [4] was “maintained well above the cellular affinity for PIKfyve”; in data set [11] (CD-1 mice, 30 mg/kg twice daily (BID) IP or PO), “well above its cellular affinity for PIKfyve”. Also, the “Calcium current density and peak current” value in [5] (10 µM, vs 0.1 % DMSO) is “unaffected”. For the same compound, the Fast inactivation k in data set [5] (total calcium currents, SGC-PIKFYVE-1 10 µM, DMSO control 0.99 ± 0.01) was 0.98 ± 0.02; in data set [9] (SGC-PIKFYVE-1 1 µM, DMSO control −13.64 ± 1.53), −14.49 ± 1.69; in data set [9] (SGC-PIKFYVE-1 10 µM, ProTxII set (Fig. 1), DMSO control −11.11 ± 0.74) it was −10.32 ± 0.73; in data set [9] (SGC-PIKFYVE-1 10 µM, VX-548 set (Fig. 2), DMSO control −12.25 ± 1.08), −10.25 ± 1.63. Moreover, the Activation k was 5.73 ± 0.58 in data set [5] (total calcium currents, SGC-PIKFYVE-1 10 µM, DMSO control 5.99 ± 0.64); 6.54 ± 0.66 in data set [9] (SGC-PIKFYVE-1 1 µM, DMSO control 4.93 ± 0.44); 4.89 ± 0.56 in data set [9] (SGC-PIKFYVE-1 10 µM, ProTxII set (Fig. 1), DMSO control 4.25 ± 0.42); 3.73 ± 0.47 in data set [9] (SGC-PIKFYVE-1 10 µM, VX-548 set (Fig. 2), DMSO control 3.70 ± 0.39). Moreover, the “Activation V0.5 (mV)” value is listed as −4.31 ± 0.67 mV in [5] (total calcium currents, SGC-PIKFYVE-1 10 µM, DMSO control −4.68 ± 0.73); −21.09 ± 0.74 mV in [9] (SGC-PIKFYVE-1 1 µM, DMSO control −21.776 ± 0.50); −20.11 ± 0.63 mV in data set [9] (SGC-PIKFYVE-1 10 µM, ProTxII set (Fig. 1), DMSO control −20.48 ± 0.48); −20.18 ± 0.55 mV in [9] (SGC-PIKFYVE-1 10 µM, VX-548 set (Fig. 2), DMSO control −24.61 ± 0.44). The “Fast inactivation V0.5 (mV)” value is given as −34.76 ± 1.79 mV in data set [5] (total calcium currents, SGC-PIKFYVE-1 10 µM, DMSO control −36.91 ± 0.73); −51.69 ± 1.67 mV in [9] (SGC-PIKFYVE-1 1 µM, DMSO control −53.6 ± 1.56); −51.51 ± 0.79 mV in data set [9] (SGC-PIKFYVE-1 10 µM, ProTxII set (Fig. 1), DMSO control −47.42 ± 0.79); −58.85 ± 1.79 mV in [9] (SGC-PIKFYVE-1 10 µM, VX-548 set (Fig. 2), DMSO control −52.39 ± 1.14). Besides, the “IV curve Peak/density (pA/pF)” value in [5] (total calcium currents, SGC-PIKFYVE-1 10 µM, DMSO control −107.71 ± 14.20) is recorded as −113.06 ± 13.24 pA/pF; in data set [6] (total potassium currents, SGC-PIKFYVE-1 10 µM, DMSO control 184.90 ± 17.17), 213.92 ± 21.52 pA/pF; in data set [9] (SGC-PIKFYVE-1 10 µM, ProTxII set (Fig. 1), DMSO control −533.2 ± 42.99), −348.7 ± 38.42 pA/pF; in data set [9] (SGC-PIKFYVE-1 10 µM, VX-548 set (Fig. 2), DMSO control −358.2 ± 32.87) it was −189.7 ± 47.11 pA/pF. Also, the “IK+ current or peak densities” value in data set [6] (acute treatment, 10 μM, vs 0.1 % DMSO) is given as “did not alter”. Besides, the Kinome selectivity result in data set [7] was “highly selective for PIKfyve”. For the same compound, in data set [8] (female mice, 30 mg/kg IP), the SNI-induced tactile allodynia result was “reduced SNI-induced tactile”. Also, the “Antiallodynic effect (AUC 0-6 h), dose dependence” value in data set [8] (male neuropathic mice, 3, 10 and 30 mg/kg IP) is “dose-dependent”. Besides, in [8] (male neuropathic mice, single IP injection 30 mg/kg, day 28 post-SNI), the “Paw mechanical withdrawal threshold” value is “increase of the paw mechanical withdrawal threshold for four hours”. The Voltage-dependence of activation result in [9] (10 µM, compared to the vehicle) is “remained unchanged”. In data set [9] (10 µM, vs vehicle), the “Hyperpolarizing shift in the voltage-dependence of inactivation” value stood at 4 mV. In addition, the “Effect on density of sodium currents” value in data set [9] (1 µM) is “but not at 1 µM”; in [9] (10 µM) it was “decrease in the density of sodium currents”. Moreover, in data set [10], the Viral entry entry is “inhibited viral entry”. Further, the “Oral bioavailability and in vivo stability (snapshot PK)” value in [11] (CD-1 mice, 10 mg/kg IP or PO, five-hour time course) was “exhibited oral bioavailability and remained relatively stable in vivo”. The “Detectability in plasma over twenty-four hours” value in [11] (CD-1 mice, 10 mg/kg IP or PO, no time points between 8 and 24 h) is on record as “no longer detectable after eight hours”; in data set [11] (CD-1 mice, 30 mg/kg IP or PO) it was “not detectable after eight hours”. In addition, the “Adverse effects / tolerability” value in data set [11] (CD-1 mice, 30 mg/kg) is recorded as “did not induce any adverse effects; also recorded: well tolerated”. Further, the half-life (in general, the time needed for the level to fall by half in the phase considered) in data set [11] (ip) was approximately 3.5 h; in data set [11] (po, 30 mg/kg), 3.5 h. Also, the “Motor coordination (rotarod)” value in data set [12] was “did not induce changes”. Besides, in data set [13], the Lysosomal homeostasis result was “impacted lysosomal homeostasis”.
As for `COc1c([C@H]2[C@H](C(=O)Nc3ccnc(C(N)=O)c3)O[C@@](C)(C(F)(F)F)[C@H]2C)ccc(F)c1F` [VX-548, reference compound], in [9] (VX-548 5 nM, DMSO control 3.70 ± 0.39), the Activation k is given as 6.18 ± 0.88. Moreover, the Fast inactivation k in [9] (VX-548 5 nM, DMSO control −12.25 ± 1.08) was −9.98 ± 0.99. The “Activation V0.5 (mV)” value in data set [9] (VX-548 5 nM, DMSO control −24.61 ± 0.44) is recorded as −19.51 ± 0.98 mV. Also, the “Fast inactivation V0.5 (mV)” value in data set [9] (VX-548 5 nM, DMSO control −52.39 ± 1.14) is reported as −59.85 ± 1.10 mV. In addition, the “IV curve Peak/density (pA/pF)” value in data set [9] (VX-548 5 nM, DMSO control −358.2 ± 32.87) was −200.5 ± 35.37 pA/pF.
As to `Cc1cccc(/C=N/Nc2cc(N3CCOCC3)nc(OCCc3ccccn3)n2)c1` [apilimod, reference compound], in data set [13], the Lysosomal homeostasis result was “impacted lysosomal homeostasis”.
In data set [9] (ProTxII 5 nM, DMSO control 4.25 ± 0.42), ProTxII [reference compound] returned an Activation k of 4.17 ± 0.49. The compound also gave a Fast inactivation k in [9] (ProTxII 5 nM, DMSO control −11.11 ± 0.74) of −11.11 ± 1.15. The “Activation V0.5 (mV)” value in data set [9] (ProTxII 5 nM, DMSO control −20.48 ± 0.48) is given as −14.89 ± 0.57 mV. Moreover, the “Fast inactivation V0.5 (mV)” value in data set [9] (ProTxII 5 nM, DMSO control −47.42 ± 0.79) was −53.17 ± 1.24 mV. Also, the “IV curve Peak/density (pA/pF)” value in [9] (ProTxII 5 nM, DMSO control −533.2 ± 42.99) is −207.3 ± 57.12 pA/pF.
